Values after ≈ are worked out from the molar mass of the structure shown.
Key:
[1] = Compound was evaluated for the octanol/water partition coefficient at 37 degree Celsius at 10.5 hour; format: physicochemical
In short: (§1)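 Dilute aqueous solutions were equilibrated with 1-octanol at 37 °C. At each sampling interval the tubes were centrifuged. Aliquots of the octanol layer, then of the water layer, were diluted into methanol and stored at -20 °C for analysis.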

[2] = Compound was evaluated for the octanol/water partition coefficient at 37 degree Celsius at 24.5 hour; format: physicochemical; in short: as §1
[3] = Compound was evaluated for the octanol/water partition coefficient at 37 degree Celsius at 4.5 hour; format: physicochemical; in short: as §1
[4] = Solubility of 150 mg compound in aqueous buffer at pH 7.3 and 37 degree Celsius after 4.0 hr; format: physicochemical; conditions: read-out: Concentration
In short: (§2)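 Crystalline compound (stated amount) was agitated in 1 mL phosphate-buffered saline (NaH2PO4/NaCl, pH 7.3) at 37 °C. At each time point samples were centrifuged 5 min at 14000 rpm. Supernatant was diluted in mobile phase and quantified by HPLC against standards. Concentrations were corrected for prodrug decomposition.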

[5] = Solubility of 150 mg compound in aqueous buffer at pH 7.3 and 37 degree Celsius after 8.0 hr; format: physicochemical; conditions: read-out: Concentration; in short: as §2
[6] = Compound was evaluated for the octanol/water partition coefficient at 37 degree Celsius at 1.0hr; format: physicochemical; conditions: 1 h; in short: as §1
Human alphaherpesvirus 1 [7] = assay: virus rating as the measure of the activity against herpes simplex virus type 1(strain 377); format: functional
Human alphaherpesvirus 1 [8] = assay: In vitro activity against herpes simplex virus type 1(strain 377) and the minimum inhibitory concentration was determined; format: functional
[9] = Compound was evaluated for the octanol/water partition coefficient at 37 degree Celsius at 3.0 hr; format: physicochemical; in short: as §1
[10] = Solubility of 20 mg compound in aqueous buffer at pH 7.3 and 37 degree Centigrade after 8.0 hr; format: physicochemical; conditions: read-out: Concentration; in short: as §2
[11] = Solubility of 20 mg compound in aqueous buffer at pH 7.3 and 37 degree Celsius after 13.5 hr; format: physicochemical; conditions: read-out: Concentration; in short: as §2
[12] = Solubility of 20 mg compound in aqueous buffer at pH 7.3 and 37 degree Celsius after 4.0 hr; format: physicochemical; conditions: read-out: Concentration; in short: as §2
[13] = Solubility of 10 mg compound in aqueous buffer at pH 7.3 and 37 degree Celsius after 4.0 hr; format: physicochemical; conditions: read-out: Concentration; in short: as §2
[14] = Solubility of 10 mg compound in aqueous buffer at pH 7.3 and 37 degree Celsius after 13.5 hr; format: physicochemical; conditions: read-out: Concentration; in short: as §2
[15] = Solubility of 10 mg compound in aqueous buffer at pH 7.3 and 37 degree Centigrade after 8.0 hr; format: physicochemical; conditions: read-out: Concentration; in short: as §2
Human alphaherpesvirus 1 [16] = assay: Compound was evaluated for its activity against herpes simplex virus type 1(strain 377) and the minimum inhibitory concentration was determined; format: functional

SMILES | Partition coefficient [1] | Partition coefficient [2] | Partition coefficient [3] | solubility at 4 h [4] [mg/mL] | solubility at 8 h [5] [mg/mL] | Partition coefficient [6] | MIC50 (Human alphaherpesvirus 1 [8]) [µg/mL] | Partition coefficient [9] | solubility at 8 h [10] [mg/mL] | solubility at 13.5 h [11] [mg/mL] | solubility at 4 h [12] [mg/mL] | solubility at 4 h [13] [mg/mL] | solubility at 13.5 h [14] [mg/mL] | solubility at 8 h [15] [mg/mL] | MIC50 (Human alphaherpesvirus 1 [16]) [µg/mL] | VR (Human alphaherpesvirus 1 [7])
CCCCC(=O)O[C@H]1C(n2cnc3c(N)ncnc32)O[C@H](CO)[C@@H]1O (some centres undefined) | 3 | 2.8 | 2.2 | – | – | 2.5 | 56.8 (≈ 0.162 mM) | 2.5 | 10.8 (≈ 30.7 mM) | 11 (≈ 31.3 mM) | 9.28 (≈ 26.4 mM) | – | – | – | – | 2.6
CCCC(=O)O[C@H]1C(n2cnc3c(N)ncnc32)O[C@H](CO)[C@@H]1O (some centres undefined) | – | 0.975 | 0.969 | – | – | – | 71.9 (≈ 0.213 mM) | 0.911 | – | – | – | 3.38 (≈ 10 mM) | 3.31 (≈ 9.81 mM) | 3.54 (≈ 10.5 mM) | – | 1.5
Nc1ncnc2c1ncn2[C@@H]1O[C@H](CO)[C@@H](O)[C@@H]1O [VIDARABINE] | – | – | – | – | – | – | – | – | – | – | – | – | – | – | 9.5 (≈ 0.0355 mM) | 2

Now from value to compound, other results behind:

Partition coefficient [1] | Partition coefficient [2] | Partition coefficient [3] | solubility at 4 h [4] [mg/mL] | solubility at 8 h [5] [mg/mL] | Partition coefficient [6] | MIC50 (Human alphaherpesvirus 1 [8]) [µg/mL] | Partition coefficient [9] | solubility at 8 h [10] [mg/mL] | solubility at 13.5 h [11] [mg/mL] | solubility at 4 h [12] [mg/mL] | solubility at 4 h [13] [mg/mL] | solubility at 13.5 h [14] [mg/mL] | solubility at 8 h [15] [mg/mL] | MIC50 (Human alphaherpesvirus 1 [16]) [µg/mL] | SMILES | VR (Human alphaherpesvirus 1 [7])
0.127 | 0.122 | 0.118 | 93.6 (≈ 303 mM) | 93.6 (≈ 303 mM) | 0.149 | 26.2 (≈ 0.0847 mM) | 0.134 | – | – | – | – | – | – | – | CC(=O)O[C@H]1C(n2cnc3c(N)ncnc32)O[C@H](CO)[C@@H]1O (some centres undefined) | 2.3
0.335 | 0.329 | 0.318 | – | – | 0.336 | 29.3 (≈ 0.0906 mM) | 0.359 | 11 (≈ 34 mM) | 13 (≈ 40.2 mM) | 11.1 (≈ 34.3 mM) | – | – | – | – | CCC(=O)O[C@H]1C(n2cnc3c(N)ncnc32)O[C@H](CO)[C@@H]1O (some centres undefined) | 1.9
